{"data": "Assay results collected from several papers", "target": "Muscarinic acetylcholine receptor M4 (CHRM4, Homo sapiens, UniProt P08173)", "Sequence (P08173 1-479, as in one of the studies)": "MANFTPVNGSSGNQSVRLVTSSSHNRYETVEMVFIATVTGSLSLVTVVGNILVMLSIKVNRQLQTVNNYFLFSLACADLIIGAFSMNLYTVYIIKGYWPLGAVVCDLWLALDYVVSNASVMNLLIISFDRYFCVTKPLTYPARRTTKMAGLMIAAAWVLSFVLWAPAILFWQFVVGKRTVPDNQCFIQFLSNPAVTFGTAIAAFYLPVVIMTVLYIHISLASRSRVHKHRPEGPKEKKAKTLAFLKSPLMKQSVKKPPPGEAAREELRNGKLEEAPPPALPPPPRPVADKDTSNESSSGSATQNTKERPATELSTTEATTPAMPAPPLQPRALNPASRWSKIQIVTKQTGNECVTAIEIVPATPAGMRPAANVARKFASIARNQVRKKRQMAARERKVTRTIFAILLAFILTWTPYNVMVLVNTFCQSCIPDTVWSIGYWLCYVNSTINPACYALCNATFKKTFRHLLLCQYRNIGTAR", "note": "Protocols differ between the studies behind these lines."}
{"SMILES": "Cc1ncc(C)n2nc(/C=C/c3nc(N4CCCC4)cc(N4CCOCC4)n3)nc12", "assay": "ligand displacement", "conditions": "10 µM", "inhibition [%]": 47}
{"SMILES": "N#CC1(c2ccccn2)CCN(Cc2cc(C(=O)O)c(=O)n3ccccc23)CC1", "assay": "cell-free assay", "conditions": "10 µM", "inhibition [%]": -2.36}
{"SMILES": "C[C@H](C(=O)N[C@H]1COc2ccccc2[C@@H]1S(C)(=O)=O)c1ccc(F)cc1", "assay": "cell-free assay", "conditions": "10 µM", "inhibition [%]": 6}
{"SMILES": "Cn1cncc1[C@@](O)(COc1ccc(C#N)cc1-c1ccc(OC(F)(F)F)cc1)c1ccc(C#N)cc1", "assay": "ligand displacement", "conditions": "10 µM", "inhibition [%]": -9.7}
{"SMILES": "CN1CC[C@@]2(C)c3cc(OC(=O)Nc4ccccc4)ccc3N(C)[C@@H]12", "assay": "ligand displacement, radioligand", "conditions": "10 µM", "inhibition [%]": 0.3}
{"SMILES": "O=C(Nc1cccnn1)N1CCN([C@@H]2CCOc3cc(C(F)(F)F)ccc32)CC1", "assay": "cell-free assay", "conditions": "20 µM", "inhibition [%]": 15}
{"SMILES": "COCc1c(-c2cc3cc(C)cc(OC)c3s2)c2c(N)ncnn2c1CN1CCNC(=O)C1", "assay": "ligand displacement, radioligand", "conditions": "10 µM", "inhibition [%]": 6}
{"SMILES": "c1ccc(C(NCCNC(c2ccccc2)c2ccccc2)c2ccccc2)cc1", "assay": "cell-free assay", "conditions": "10 µM", "inhibition [%]": 32}
